FXIa inh 1536: human FXIa protease inhibitors, primary screen, biochemical, 1536-well; purified FXIa, Boc-Glu-Ala-Arg-AMC fluorogenic substrate; AID 798, 2007; 0.14% of 220,000 active; inhibition, % at 5 µM;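 active = inhibition of at least 40%; inactive = inhibition below 40%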;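 note: fluorescence of freed AMC excited at 355 nm; 0% = enzyme without compound and 100% = no enzyme blank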
hK5 inh: human KLK5 protease inhibitors, primary screen, biochemical, 1536-well; Kallikrein-5 (Homo sapiens), Q9Y337; recombinant hK5, fluorogenic AMC substrate cleavage; inhibition, % at 5 µM; 0.59% of 210,000 active; AID 873, 2007;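 active = inhibition of 40% or more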;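 note: 0% = enzyme controls without compound and 100% = no-enzyme blanks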
AHR activator: AHR activators, primary screen, cell-based, luminescence, luciferase reporter, human; Aryl hydrocarbon receptor (Homo sapiens), P35869; AHR-responsive luciferase reporter cells; activation, % at 5 µM; 2.5% of 320,000 active; AID 2796, 2010; in the data active = activation above about 47%;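 note: 0% = vehicle wells and 100% = reference agonist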
Target sequence (P35869 whole entry, looked up): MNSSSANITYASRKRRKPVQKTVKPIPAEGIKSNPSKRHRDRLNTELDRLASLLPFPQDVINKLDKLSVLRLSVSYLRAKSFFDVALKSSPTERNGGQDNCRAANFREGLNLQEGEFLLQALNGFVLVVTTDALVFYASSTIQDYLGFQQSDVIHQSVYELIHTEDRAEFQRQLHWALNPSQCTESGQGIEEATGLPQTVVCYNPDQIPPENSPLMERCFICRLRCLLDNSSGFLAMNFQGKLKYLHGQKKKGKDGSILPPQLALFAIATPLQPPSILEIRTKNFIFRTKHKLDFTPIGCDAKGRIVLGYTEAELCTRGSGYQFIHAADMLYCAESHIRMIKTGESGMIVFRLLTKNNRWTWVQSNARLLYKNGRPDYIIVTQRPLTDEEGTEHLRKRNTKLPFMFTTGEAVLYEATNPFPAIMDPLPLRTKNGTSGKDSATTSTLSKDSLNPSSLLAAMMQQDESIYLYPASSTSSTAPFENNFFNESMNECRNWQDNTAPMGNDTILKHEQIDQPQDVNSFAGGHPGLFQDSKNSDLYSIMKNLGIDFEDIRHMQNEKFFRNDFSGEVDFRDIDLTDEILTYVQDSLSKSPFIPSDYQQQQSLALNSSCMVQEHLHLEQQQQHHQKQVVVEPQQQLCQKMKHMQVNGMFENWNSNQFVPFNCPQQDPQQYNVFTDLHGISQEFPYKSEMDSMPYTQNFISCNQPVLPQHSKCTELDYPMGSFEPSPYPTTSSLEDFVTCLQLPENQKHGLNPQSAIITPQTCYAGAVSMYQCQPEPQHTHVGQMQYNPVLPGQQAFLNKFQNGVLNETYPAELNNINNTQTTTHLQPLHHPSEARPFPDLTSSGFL
FXIIa inh: human FXIIa protease inhibitors, primary screen, biochemical, 1536-well | purified FXIIa, Boc-QGR-AMC fluorogenic substrate, 2 h | Coagulation factor XII (Homo sapiens), P00748 | inhibition, % at 5 µM | AID 800, 2007 | 0.3% of 220,000 active; in the data active = inhibition above about 40%;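 note: 0% = enzyme with no compound and 100% = blank without enzyme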
STAT3 act: IL-6 driven STAT3 reporter potentiators, primary screen, U3A cells, luciferase, luminescence, MLSCN library; AID 871, 2007; IL-6 STAT3-luciferase reporter; 100% = signal with IL-6 EC80 alone; 0.91% of 190,000 active; activation (% of control), % at 5.6 µM;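 active = activation above the screen-wide mean of compound activation plus 3 SD, cut at about 130% in these data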;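 note: 0% = background luminescence of wells with medium and substrate only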
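Assay system – human STAT1-deficient U3A cells with stable STAT3-luciferase reporter · Also added – IL-6 (33 ng/mL) · Schedule – compound 1 h, then IL-6 6 h at 37 °C · Technique – reporter luminescence signal · Evaluation – % activation versus median of IL-6-stimulated wells · Benchmarks – IL-6-only wells as 100% reference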
Thrombin inh: human alpha-thrombin inhibitors, primary screen, counter-screen for coagulation protease inhibitor project, biochemical, 1536-well, fluorogenic AMC substrate; 0.26% of 220,000 active; Prothrombin (Homo sapiens), P00734; Boc-VPR-AMC fluorogenic substrate cleavage; inhibition, % at 5 µM;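 active = inhibition at or above 40%; inactive = inhibition below 40%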;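 note: 0% = enzyme with no compound and 100% = wells without enzyme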
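Material: human alpha-thrombin protein. Incubation: reaction at ambient temperature. Technique: fluorescence of released AMC, ex 355 nm, em 460 nm. Control set: no-compound enzyme wells and no-enzyme blanks. Also added: Boc-VPR-AMC substrate, 15 µM final. Buffer or medium: pH 7.5 Tris (50 mM) with NaCl 150 mM, Tween 20 0.05%.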
Active calls of the source: *; . = not tested or not shown. Hits are enriched below; roughly 3.5% of the tested compounds scored in any of these assays.

SMILES	FXIa inh 1536	hK5 inh	AHR activator	FXIIa inh	STAT3 act	Thrombin inh
Cn1c(=NC(=O)c2ccco2)sc2ccccc21	3.5	1.6	71.1*	9.9	117.1	-2.2
CN(C)/N=C/c1ccc([N+](=O)[O-])cc1[N+](=O)[O-]	14.9	12.3	59.1*	20.8	116.8	19.3
COC1=C(Nc2ccccc2)C(=O)c2ccccc2C1=O	22.2	-3.0	20.7	23.9	134.5*	-4.6
O=C1CSC(c2ccc(F)cc2)N1c1ccccc1F (stereo unspecified)	.	.	3.6	.	.	.
Cc1cc2oc(=O)cc(CN3CCc4ccccc43)c2cc1Cl	3.3	5.9	50.2*	7.5	123.1	-3.2
O=C(NCc1cccnc1)c1ccc(COc2cccc3ccccc23)o1	0.2	-8.2	77.5*	13.3	105.3	2.6
COc1ccc2oc(C(=O)Nc3ccc(C)cn3)c(C)c2c1	.	.	74.6*	.	.	.
O=C(CSc1nnc(SCc2ccc(Cl)cc2)s1)N/N=C/c1c(Cl)cccc1Cl	-11.2	3.5	0.5	-9.2	100.0	-8.6
CN(C)/C=N/c1nc2ccc3c(c2s1)CCCC3	.	.	63.3*	.	106.5	.
COc1cc(OC)cc(C(=O)NCCS(=O)(=O)N2CCN(Cc3ccccc3)CC2)c1	.	.	2.6	.	.	.
O=C(OCc1cc(=O)n2ccsc2n1)c1ccccc1O	.	.	-0.3	.	.	.
CCOc1ccc(/C=N/NC(=O)c2cc3c(OC)cccc3[nH]2)cc1	.	.	32.7	.	.	.
CCc1noc(C)c1C(=O)Nc1nc2c(C)cccc2s1	.	.	12.9	.	.	.
Cc1ccccc1NC(=O)Nc1ccccc1Br	17.3	21.8	1.1	15.7	83.3	46.9*
O=C(NCc1ccco1)c1cc([N+](=O)[O-])ccc1N1CCOCC1	-4.9	-8.4	0.5	1.6	107.7	-1.1
COc1cccc(NC2=C(Cl)C(=O)OC2OC(=O)c2ccco2)c1 (stereo unspecified)	-5.4	3.8	0.5	2.2	101.9	-2.9
CCOC(=O)C1Cc2c([nH]c3ccccc23)C(C)N1 (stereo unspecified)	-8.5	-3.2	2.9	6.9	95.3	-1.4
Cc1ccc(NC(=O)ON=C2CCCC2)cc1	9.2	43.6*	11.8	20.2	103.5	32.3
Cc1cccc(CSC2=NCCN2C(=O)c2ccco2)c1	5.8	-20.9	-0.2	19.1	82.6	-7.8
O=C(Nc1cc(SCCO)cc([N+](=O)[O-])c1)c1ccc(Br)o1	9.3	-3.0	51.9*	8.2	90.7	-2.6
O=c1oc2ccccc2n1CSc1nc2ccccc2s1	9.5	16.9	61.3*	15.8	114.6	10.7
C=CCc1cccc(OC)c1OCCOCCn1ccnc1	3.9	2.7	73.3*	9.1	102.6	2.9
Cc1ccccc1CCNC(=O)C1CCCN(c2cnccn2)C1 (stereo unspecified)	.	.	48.1*	.	.	.
CCOC(=O)c1c(S(=O)(=O)NCC(=O)Nc2ccc(OC)cc2)c(C)n(C)c1C	.	.	1.1	.	.	.
COc1cccc2c1C(=O)c1ccc3ccccc3c1C2=O	-3.2	-11.0	61.9*	15.2	130.4	3.1
SMILES	FXIa inh 1536	hK5 inh	AHR activator	FXIIa inh	STAT3 act	Thrombin inh
COc1ccc(-c2cn3cccc(C)c3n2)cc1F	31.6	40.8*	69.8*	21.4	101.4	13.3
O=S(=O)(c1cccc(F)c1)N1CCN(c2nc(-c3cccnc3)nc3ccccc23)CC1	.	.	-3.4	.	.	.
CCOP(=O)(OCC)c1nc(-c2ccc(F)cc2)oc1NCc1ccccc1	0.8	4.2	3.3	6.1	110.4	-1.9
COc1ccc(Nc2nc3ccccc3n3cnnc23)cc1	4.5	2.9	71.7*	15.9	85.7	3.0
O=C(O)Cn1c(SCCOc2ccccc2)nc2ccccc21	-0.9	41.9*	-3.5	23.4	101.6	3.9
CC(=O)Nc1ccc(Nc2nc(-c3sc(NC(C)=O)nc3C)cs2)cc1	.	.	-7.7	.	.	.
O=C1CCCN1C(=O)CSc1nnnn1-c1cccc(F)c1	.	.	-0.2	.	.	.
Cc1cc(C(=O)Nc2ccccc2N2CCOCC2)ccc1[N+](=O)[O-]	4.6	-6.2	72.1*	4.0	100.1	6.4
Cc1nc2c(-c3ccc(Cl)cc3)cnn2c(N)c1-c1ccc(F)cc1	.	.	15.1	.	.	.
COc1cc(NC(=O)c2ccc3c(c2)OCO3)c2ncccc2c1	9.7	-7.7	65.5*	20.0	111.2	0.0
O=C(Nc1cccc(Cl)c1N1CCOCC1)c1cc([N+](=O)[O-])ccc1N1CCOCC1	.	.	-2.1	.	.	.
O=C(Nc1ccc2c(c1)OCCO2)c1cc(-c2ccccc2)nc2ccccc12	-1.6	9.7	0.1	7.2	100.6	-4.8
Cc1ccc(S(=O)(=O)Nc2cc3c4c(c2)CCN4C(=O)CC3)cc1	.	.	31.5	.	.	.
O=C(CN1CCC(n2cnc3cc(F)ccc32)CC1)Nc1ccccc1Br	4.0	5.6	-0.1	7.0	97.8	-9.3
CSc1ccccc1C(=O)N1CCC2(CC1)CC(=O)c1ccccc1O2	.	.	0.7	.	.	.
CCOc1ccc(-c2cc(C(=O)O)c3ccccc3n2)c(OCC)c1	-1.3	-15.5	4.2	11.1	135.0*	-5.5
Cc1[nH]c2ccccc2c1N=Nc1ccccc1C(=O)O	0.3	-5.2	74.9*	4.0	135.3*	-8.3
O=C(NNC1=Nc2ccccc2SC1)c1ccc(F)cc1	-15.8	-2.1	74.4*	3.2	.	-3.3
Cc1ccc(NC(=O)C2CCCN(S(=O)(=O)c3cnc[nH]3)C2)cc1F (stereo unspecified)	10.6	71.2*	7.7	12.4	105.0	18.6
CCOC(=O)C1(Cc2ccc(OC)cc2)CCN(C(=O)c2cc(C)on2)CC1	.	.	4.8	.	.	.
CC(C)Cn1c2c(c(O)c(C(=O)Nc3nccs3)c1=O)CCCC2	6.3	12.9	3.7	15.1	96.4	1.6

Source: PubChem BioAssay (several laboratories)
